Reference: ChEMBL document CHEMBL2375304, “Synthesis and anticancer activity of novel 2-pyridyl hexahyrocyclooctathieno[2,3-d]pyrimidine derivatives” (2013)

Experiments:
Format in all cases: functional
SF-268 [1] = assay: Growth inhibition of human SF268 cells after 48 hrs by Sulforhodamine B assay; settings: SF-268, 48 h
Outline: (§1)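 Cells were preincubated 24 h at 37 °C, 5% CO2, and a time-zero plate was TCA-fixed. Five concentrations were made by serial dilution from a DMSO stock (400-fold the top concentration) and incubated 48 h. Adherent cells were fixed with 10% final TCA and suspension cells with 16%. Plates were stained with 0.4% SRB and read at 515 nm. GI50 is the concentration giving 50% reduction in net protein increase versus control.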

MDA-MB-468 = assay: Growth inhibition of human MDA-MB-468 cells after 48 hrs by Sulforhodamine B assay; settings: MDA-MB-468, 48 h; outline: as §1
PC-3 = assay: Growth inhibition of human PC3 cells after 48 hrs by Sulforhodamine B assay; settings: PC-3, 48 h; outline: as §1
BT-549 = assay: Growth inhibition of human BT549 cells after 48 hrs by Sulforhodamine B assay; settings: BT-549, 48 h
Outline: (§2)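 Five-concentration SRB assay using 10-fold or ½-log serial dilutions from a DMSO stock. Exposure is 48 h at 37 °C in 5% CO2 after 24 h preincubation. TCA fixation is followed by SRB staining and a reading at 515 nm. Percentage growth is computed from time-zero, control and treated absorbances. GI50 is the concentration where [(Ti−Tz)/(C−Tz)]×100 = 50, read from the plot against log concentration.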

A498 [2] = assay: Growth inhibition of human A498 cells after 48 hrs by Sulforhodamine B assay; settings: A498, 48 h; outline: as §2
UACC-62 = assay: Growth inhibition of human UACC62 cells after 48 hrs by Sulforhodamine B assay; settings: UACC-62, 48 h
Outline: (§3)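 Five-concentration stage in the […]-cell-line panel, using 10-fold or ½-log serial dilutions made from a DMSO stock (400-fold). Cells were preincubated 24 h at 37 °C, then drug-exposed 48 h. A time-zero plate was fixed with TCA at dosing, adherent cells were fixed with cold TCA (10% final), and protein was stained with SRB, absorbance 515 nm. GI50 was where [(Ti−Tz)/(C−Tz)]×100 = 50, from the percent growth vs log concentration plot, expressed as log10 GI50.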

NCI-H23 [3] = assay: Growth inhibition of human NCI-H23 cells after 48 hrs by Sulforhodamine B assay; settings: NCI-H23, 48 h; outline: as §1
RXF 393 = assay: Growth inhibition of human RXF393 cells after 48 hrs by Sulforhodamine B assay; settings: RXF 393, 48 h; outline: as §1
MCF7 = assay: Growth inhibition of human MCF7 cells after 48 hrs by Sulforhodamine B assay; settings: MCF7, 48 h; outline: as §2
UO-31 = assay: Growth inhibition of human UO31 cells after 48 hrs by Sulforhodamine B assay; settings: UO-31, 48 h; outline: as §3
OVCAR-3 = assay: Growth inhibition of human OVCAR3 cells after 48 hrs by Sulforhodamine B assay; settings: OVCAR-3, 48 h; outline: as §1
K562 = assay: Growth inhibition of human K562 cells after 48 hrs by Sulforhodamine B assay; settings: K562, 48 h; outline: as §2
MDA-MB-231 = assay: Growth inhibition of human MDA-MB-231 cells after 48 hrs by Sulforhodamine B assay; settings: MDA-MB-231, 48 h; outline: as §2
NCI-H322M = assay: Growth inhibition of human NCI-H322M cells after 48 hrs by Sulforhodamine B assay; outline: as §1
SK-MEL-5 = assay: Growth inhibition of human SK-MEL-5 cells after 48 hrs by Sulforhodamine B assay; settings: SK-MEL-5, 48 h; outline: as §1
M14 = assay: Growth inhibition of human M14 cells after 48 hrs by Sulforhodamine B assay; settings: M14, 48 h; outline: as §2
MDA-MB-435 = assay: Growth inhibition of human MDA-MB-435 cells after 48 hrs by Sulforhodamine B assay; settings: MDA-MB-435, 48 h; outline: as §2
NCI-H460 = assay: Growth inhibition of human NCI-H460 cells after 48 hrs by Sulforhodamine B assay; settings: NCI-H460, 48 h; outline: as §1
SF-539 = assay: Growth inhibition of human SF539 cells at 10^-5 M after 48 hrs by Sulforhodamine B assay relative to control; settings: SF-539, 48 h, read-out: GI
Outline: (§4)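 Single-dose primary screen at 10⁻⁵ M across 49 lines. Cells were plated 24 h beforehand, with a TCA-fixed time-zero plate, then exposed 48 h at 37 °C, 5% CO2. Cells were fixed with cold TCA, stained with SRB and read at 515 nm. Percent growth was calculated against time-zero and untreated-control absorbances.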

ACHN = assay: Growth inhibition of human ACHN cells at 10^-5 M after 48 hrs by Sulforhodamine B assay relative to control; settings: read-out: GI
Outline: (§5)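 Single-dose screen at 10⁻⁵ M. Cells are preincubated 24 h at 37 °C in 5% CO2, then exposed to the compound, diluted from a DMSO stock into medium with gentamicin, for 48 h. Adherent cells are fixed with cold TCA (final 10%) and suspension cells with TCA (final 16%). Cells are stained with 0.4% SRB in 1% acetic acid and bound dye is read at 515 nm. Percent growth inhibition is taken against control wells and time-zero plates.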

SF-268 [4] = assay: Growth inhibition of human SF268 cells at 10^-5 M after 48 hrs by Sulforhodamine B assay relative to control; settings: SF-268, 48 h, read-out: GI; outline: as §4
HT-29 = assay: Growth inhibition of human HT-29 cells at 10^-5 M after 48 hrs by Sulforhodamine B assay relative to control; settings: HT-29, 48 h, read-out: GI; outline: as §5
KM12 = assay: Growth inhibition of human KM12 cells at 10^-5 M after 48 hrs by Sulforhodamine B assay relative to control; settings: KM12, 48 h, read-out: GI; outline: as §5
786-0 = assay: Growth inhibition of human 786-0 cells at 10^-5 M after 48 hrs by Sulforhodamine B assay relative to control; settings: 786-0, 48 h, read-out: GI; outline: as §5
NCI-H23 [5] = assay: Growth inhibition of human NCI-H23 cells at 10^-5 M after 48 hrs by Sulforhodamine B assay relative to control; settings: NCI-H23, 48 h, read-out: GI; outline: as §4
MOLT-4 = assay: Growth inhibition of human MOLT4 cells at 10^-5 M after 48 hrs by Sulforhodamine B assay relative to control; settings: MOLT-4, 48 h, read-out: GI; outline: as §4
A498 [6] = assay: Growth inhibition of human A498 cells at 10^-5 M after 48 hrs by Sulforhodamine B assay relative to control; settings: A498, 48 h, read-out: GI; outline: as §5
OVCAR-8 = assay: Growth inhibition of human OVCAR8 cells at 10^-5 M after 48 hrs by Sulforhodamine B assay relative to control; settings: OVCAR-8, 48 h, read-out: GI; outline: as §4
OVCAR-5 = assay: Growth inhibition of human OVCAR5 cells at 10^-5 M after 48 hrs by Sulforhodamine B assay relative to control; settings: OVCAR-5, 48 h, read-out: GI; outline: as §4
SW-620 = assay: Growth inhibition of human SW620 cells at 10^-5 M after 48 hrs by Sulforhodamine B assay relative to control; settings: SW-620, 48 h, read-out: GI; outline: as §4

| SMILES | GI50 (SF-268 [1]) [µM] | GI50 (MDA-MB-468) [µM] | GI50 (PC-3) [µM] | GI50 (BT-549) [µM] | GI50 (A498 [2]) [nM] | GI50 (UACC-62) [µM] | GI50 (NCI-H23 [3]) [µM] | GI50 (RXF 393) [µM] | GI50 (MCF7) [µM] | GI50 (UO-31) [nM] | GI50 (OVCAR-3) [µM] | GI50 (K562) [µM] | GI50 (MDA-MB-231) [µM] | GI50 (NCI-H322M) [µM] | GI50 (SK-MEL-5) [nM] | GI50 (M14) [µM] | GI50 (MDA-MB-435) [µM] | GI50 (NCI-H460) [µM] | inhibition of growth at 10 µM (SF-539) [%] | inhibition of growth at 10 µM (ACHN) [%] | also measured |
| --- | --- | --- | --- | --- | --- | --- | --- | --- | --- | --- | --- | --- | --- | --- | --- | --- | --- | --- | --- | --- | --- |
| O=c1[nH]c(-c2ccccn2)nc2sc3c(c12)CCCCCC3 | 8.71 | 1.66 | 4.07 | 5.62 | 1320 | 5.5 | 11 | 7.41 | 2.45 | 5890 | 8.51 | 1 | 8.71 | 85.1 | 2950 | 4.07 | > 100 | 1.91 |  |  |  |
| COc1ccc(N2CCN(c3nc(-c4ccccn4)nc4sc5c(c34)CCCCCC5)CC2)cc1 | > 100 | 4.07 | 3.31 | 6.92 | 3310 | 6.92 | 17 | > 100 | 3.16 | 3310 | 8.71 | 4.17 | 50.1 | 5.5 | 2820 | 5.37 | 5.5 | 4.68 |  |  |  |
| CN1CCN(c2nc(-c3ccncc3)nc3sc4c(c23)CCCCCC4)CC1 | 5.37 | 5.25 | 4.68 | 6.31 | 1050 | 11 | 11.5 | 4.07 | 6.61 | 1580 | 13.5 | 3.55 | 4.27 | 13.2 | 7940 | 5.37 | 11.7 | 13.5 |  |  |  |
| c1ccc(N2CCN(c3nc(-c4ccncc4)nc4sc5c(c34)CCCCCC5)CC2)cc1 |  |  |  |  |  |  |  |  |  |  |  |  |  |  |  |  |  |  | 1.14 | 7.05 | inhibition of growth at 10 µM (SF-268 [4]): -1.33%; inhibition of growth at 10 µM (HT-29): 12.8%; inhibition of growth at 10 µM (KM12): 4.95%; inhibition of growth at 10 µM (786-0): 1.77%; inhibition of growth at 10 µM (NCI-H23 [5]): 1.33%; inhibition of growth at 10 µM (MOLT-4): 4.82%; inhibition of growth at 10 µM (A498 [6]): 4.79%; inhibition of growth at 10 µM (OVCAR-8): 8.55%; inhibition of growth at 10 µM (OVCAR-5): 1.59%; inhibition of growth at 10 µM (SW-620): -9.11% |
| c1ccc(-c2nc(N3CCOCC3)c3c4c(sc3n2)CCCCCC4)nc1 | 8.91 | 4.17 | 2.69 | 4.37 | 1660 | 3.47 | 6.03 | 8.32 | 3.02 | 1170 | 4.57 | 3.47 | 7.41 | 5.5 | 2000 | 4.17 | 4.79 | 5.89 |  |  |  |
| COc1ccc(N2CCN(c3nc(-c4ccncc4)nc4sc5c(c34)CCCCCC5)CC2)cc1 |  |  |  |  |  |  |  |  |  |  |  |  |  |  |  |  |  |  | 7.87 | 19.9 | inhibition of growth at 10 µM (SF-268 [4]): 2.5%; inhibition of growth at 10 µM (HT-29): 23.4%; inhibition of growth at 10 µM (KM12): 22.4%; inhibition of growth at 10 µM (786-0): 11.1%; inhibition of growth at 10 µM (NCI-H23 [5]): 17.3%; inhibition of growth at 10 µM (MOLT-4): 16.1%; inhibition of growth at 10 µM (A498 [6]): 6.97%; inhibition of growth at 10 µM (OVCAR-8): 5.9%; inhibition of growth at 10 µM (OVCAR-5): 2.26%; inhibition of growth at 10 µM (SW-620): 1.53% |
